One series relates to ASPC1. The series is described as follows: Antimetastatic activity against human AsPC1 cells xenografted in BALB/c nu/nu mouse co-implanted with human PSC assessed as reduction in metastasis lesions in liver at 75 mg/kg, po administered twice per week via gavage measured after 28 days post first dose by microscopic analysis. The format is functional, organism-based. An outline of the steps:
(§1)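 Female athymic BALB/c nu/nu mice, 6–8 weeks old. 1×10^6 AsPC-1 and 1×10^6 human pancreatic stellate cells in 50 µL PBS injected into the pancreatic tail. Treatment randomized on day 7 (n = 4/group) for 4 weeks: 10 mg/kg/day ip in 50 mM sodium acetate pH 5.5/10% DMSO/1% Kolliphor HS-15, or gemcitabine 75 mg/kg by oral gavage twice weekly, or vehicle. At kill, liver scored for visible macrometastases, fixed in formalin, and 4 µm sections stained with H&E. Chi-square test.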
For orientation: In xenograft studies the graft and the host belong to different species.

In a further series the test system is Homo sapiens. The series is described as follows: Antimetastatic activity against human PSC xenografted in BALB/c nu/nu mouse co-implanted with human AsPC1 cells assessed as reduction in metastasis lesions in liver at 75 mg/kg, po administered twice per week via gavage measured after 28 days post first dose by microscopic analysis. The format is functional, organism-based. The gist of the method:
as §1

The target in series [1] is ENaC gamma subunit (epithelial sodium channel subunit gamma) (Homo sapiens, UniProt P51170). Nature of the series: Inhibition of S-3969-stimulated recombinant human ENaC gamma subunit expressed in HEK293 cells at 10 uM preincubated for 5 mins followed by S-3969 stimulation by FLIPR assay. The format is cell-based. The settings on record: HEK293 cells expressing recombinant human ENaC gamma subunit. An outline of the steps: (§2)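 HEK-293 cells transfected with human ENaC α, β and γ cDNA together, plated at 20 000 cells/well, incubated overnight at 37 °C. Loaded with membrane-potential red dye for 30 min at 37 °C. Compound preincubated 5 min in HEPES-buffered salt solution (pH 7.4, 0.3% DMSO), then stimulated with 1 µM S-3969, read on FLIPR. Signal normalized to agonist alone (100%) and agonist plus 30 µM benzamil (0%). n = 4 wells.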

Series [2] addresses ENaC alpha subunit (epithelial sodium channel subunit alpha) (Homo sapiens, UniProt P37088). Nature of the series: Inhibition of S-3969-stimulated recombinant human ENaC alpha subunit expressed in HEK293 cells at 10 uM preincubated for 5 mins followed by S-3969 stimulation by FLIPR assay. The settings on record: HEK293 cells expressing recombinant human ENaC alpha subunit. The format is cell-based. The gist of the method: as §2

For series [3], the target named is ENaC beta subunit (epithelial sodium channel subunit beta) (Homo sapiens, UniProt P51168). Nature of the series: Inhibition of S-3969-stimulated recombinant human ENaC beta subunit expressed in HEK293 cells at 10 uM preincubated for 5 mins followed by S-3969 stimulation by FLIPR assay. Conditions: HEK293 cells expressing recombinant human ENaC beta subunit. The format is cell-based. An outline of the steps: as §2

A further series deals with HT-1080. Nature of the series: Antimetastatic activity against luciferase-tagged human HT1080 cells xenografted in NOD.Cg-Prkdc<scid>-IL2rg<tm1Wjl>SzJAusb mouse assessed as inhibition of late-stage lung metastasis at 7.5 mg/kg/day, ip administered from day -1 to day 20 measured day 21.

Activity calls are given as the source filed them. The rule behind the calls is not given here.

ENaC beta subunit (epithelial sodium channel subunit beta), sequence (P51168 whole entry): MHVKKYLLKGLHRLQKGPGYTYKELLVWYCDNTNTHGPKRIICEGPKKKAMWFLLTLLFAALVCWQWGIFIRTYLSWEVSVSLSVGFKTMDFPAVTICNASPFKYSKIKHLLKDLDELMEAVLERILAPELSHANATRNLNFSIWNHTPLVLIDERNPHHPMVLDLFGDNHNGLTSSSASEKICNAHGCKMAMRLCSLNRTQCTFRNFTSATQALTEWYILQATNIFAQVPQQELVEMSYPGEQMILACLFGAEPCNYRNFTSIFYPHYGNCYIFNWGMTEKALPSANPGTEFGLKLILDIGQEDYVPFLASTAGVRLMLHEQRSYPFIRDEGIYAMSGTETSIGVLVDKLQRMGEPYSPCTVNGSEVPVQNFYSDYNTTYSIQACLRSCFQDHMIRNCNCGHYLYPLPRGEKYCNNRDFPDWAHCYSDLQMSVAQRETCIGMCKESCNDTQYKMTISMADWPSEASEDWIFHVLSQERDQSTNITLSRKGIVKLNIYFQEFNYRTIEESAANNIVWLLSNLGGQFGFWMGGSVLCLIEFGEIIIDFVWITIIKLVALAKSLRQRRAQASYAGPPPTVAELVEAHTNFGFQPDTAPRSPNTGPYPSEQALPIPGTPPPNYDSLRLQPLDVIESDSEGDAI
ENaC alpha subunit (epithelial sodium channel subunit alpha), sequence (P37088 whole entry): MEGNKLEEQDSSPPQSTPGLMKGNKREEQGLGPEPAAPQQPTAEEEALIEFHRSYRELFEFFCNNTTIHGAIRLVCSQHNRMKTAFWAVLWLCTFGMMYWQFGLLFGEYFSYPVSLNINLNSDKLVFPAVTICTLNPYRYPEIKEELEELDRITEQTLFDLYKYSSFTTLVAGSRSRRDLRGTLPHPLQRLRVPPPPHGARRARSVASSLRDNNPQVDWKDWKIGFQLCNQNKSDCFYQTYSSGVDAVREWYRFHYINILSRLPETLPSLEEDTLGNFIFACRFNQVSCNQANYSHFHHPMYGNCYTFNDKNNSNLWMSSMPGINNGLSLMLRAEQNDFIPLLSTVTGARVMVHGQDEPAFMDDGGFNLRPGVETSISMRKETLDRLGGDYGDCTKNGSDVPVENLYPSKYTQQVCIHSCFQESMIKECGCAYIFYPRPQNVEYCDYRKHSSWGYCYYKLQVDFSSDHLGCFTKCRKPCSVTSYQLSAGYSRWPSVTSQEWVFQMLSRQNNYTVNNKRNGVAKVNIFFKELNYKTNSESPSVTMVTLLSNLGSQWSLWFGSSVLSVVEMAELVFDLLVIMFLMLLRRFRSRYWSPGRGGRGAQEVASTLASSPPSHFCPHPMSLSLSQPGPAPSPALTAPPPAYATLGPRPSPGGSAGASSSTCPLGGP
ENaC gamma subunit (epithelial sodium channel subunit gamma), sequence (P51170 whole entry): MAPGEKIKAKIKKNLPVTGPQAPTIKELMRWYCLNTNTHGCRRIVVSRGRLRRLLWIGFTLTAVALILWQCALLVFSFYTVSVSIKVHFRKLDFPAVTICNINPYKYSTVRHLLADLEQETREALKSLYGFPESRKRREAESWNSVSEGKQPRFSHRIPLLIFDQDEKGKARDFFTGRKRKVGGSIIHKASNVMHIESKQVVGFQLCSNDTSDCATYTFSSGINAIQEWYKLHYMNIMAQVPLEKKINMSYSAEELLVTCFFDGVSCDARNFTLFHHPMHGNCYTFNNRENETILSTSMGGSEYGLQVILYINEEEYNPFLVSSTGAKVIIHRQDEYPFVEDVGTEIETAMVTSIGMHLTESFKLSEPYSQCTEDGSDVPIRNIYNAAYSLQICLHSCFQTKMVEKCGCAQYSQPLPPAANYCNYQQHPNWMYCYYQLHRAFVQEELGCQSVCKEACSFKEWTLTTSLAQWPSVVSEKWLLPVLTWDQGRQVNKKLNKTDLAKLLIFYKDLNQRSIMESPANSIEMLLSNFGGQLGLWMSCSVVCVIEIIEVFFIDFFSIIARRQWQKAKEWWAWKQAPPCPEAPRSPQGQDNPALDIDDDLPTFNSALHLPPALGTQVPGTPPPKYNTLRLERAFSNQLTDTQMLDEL

In the case of `Nc1ccn([C@@H]2O[C@H](CO)[C@@H](O)C2(F)F)c(=O)n1`, the outcome in the series on ASPC1 and in the series with Homo sapiens was Active.

As to `N=C(N)NC(=O)c1nc(Cl)c(N)nc1N` [AMILORIDE], the inhibition at 5 min, 10 µM in series [1], in series [2] and in series [3] was 68% each time. In addition, the inhibition entry with HT-1080 is “inactive”.

Broadly, the inhibition is the percentage by which the read-out fell short of the control.

The values above are taken from ChEMBL document CHEMBL4196166 (J Med Chem, 2018).
